# Source: ChEMBL document CHEMBL1157378, “Role for cell density in antifungal drug resistance in Candida albicans biofilms” (2007)
# Legend:
# Type in all cases: functional
# Candida albicans [1] = assay: Antimicrobial activity against Chk1 deficient Candida albicans CHK21 at planktonic cell density of 10^8 cells/ml after 48 hrs by XTT assay; conditions: CHK21, 48 h
# How it was run: (§1)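 YNB-grown yeast (50 mM glucose, room temperature, shaken, to ~2 x 10^8 cells/ml) washed into MOPS-buffered RPMI 1640 with L-glutamine and set to the stated density. Exposed to twofold serial drug dilutions (1,024 to 0.0313 µg/ml) at 37°C, 48 h (caspofungin 24 h), with drug-free controls. Read-out: XTT (0.5 g/liter) plus 1 µM menadione, formazan at 490 nm.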
# Candida albicans [2] = assay: Antimicrobial activity against Chk1 deficient Candida albicans CHK21 dissociated biofilms at cell density of 10^3 cells/ml after 48 hrs by XTT assay; conditions: CHK21, 48 h
# How it was run: (§2)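 Polystyrene-well biofilms (48 h, 37°C) washed, then broken up in 100 µl RPMI by scraping and aspiration. Cells used undiluted (about 2 x 10^8 cells/ml equivalent) or adjusted by A600 against a hemacytometer-calibrated yeast standard curve. Drug exposure at 37°C for 48 h (caspofungin 24 h), then XTT/menadione read at 490 nm.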
# Candida albicans [3] = assay: Antimicrobial activity against Chk1 deficient Candida albicans CHK21 dissociated biofilms at cell density of 10^8 cells/ml after 48 hrs by XTT assay; conditions: CHK21, 48 h; how it was run: as §2
# Candida albicans [4] = assay: Antimicrobial activity against Chk1 deficient Candida albicans CHK21 intact biofilms after 48 hrs by XTT assay; conditions: CHK21, 48 h
# How it was run: (§3)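 Biofilm seeded at 1 x 10^6 cells/ml in RPMI in polystyrene microtiter wells and grown 48 h at 37°C in a moist chamber. Washed once and drug added to the same well (twofold dilutions, 1,024 to 0.0313 µg/ml) for 48 h at 37°C (caspofungin 24 h). Read-out: XTT/menadione reduction at 490 nm.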
# Candida albicans [5] = assay: Antimicrobial activity against Candida albicans GDH2346 intact biofilms after 48 hrs by XTT assay; conditions: GDH2346, 48 h; how it was run: as §3
# Candida albicans [6] = assay: Antimicrobial activity against Candida albicans FH1 at planktonic cell density of 10^3 cells/ml after 48 hrs by XTT assay; conditions: FH1, 48 h; how it was run: as §1
# Candida albicans [7] = assay: Antimicrobial activity against Candida albicans FH1 at planktonic cell density of 10^8 cells/ml after 48 hrs by XTT assay; conditions: FH1, 48 h; how it was run: as §1
# Candida albicans [8] = assay: Antimicrobial activity against Candida albicans FH1 dissociated biofilms at cell density of 10^3 cells/ml after 48 hrs by XTT assay; conditions: FH1, 48 h; how it was run: as §2
# Candida albicans [9] = assay: Antimicrobial activity against Candida albicans FH1 dissociated biofilms at cell density of 10^8 cells/ml after 48 hrs by XTT assay; conditions: FH1, 48 h; how it was run: as §2
# Candida albicans [10] = assay: Antimicrobial activity against Candida albicans FH1 intact biofilms after 48 hrs by XTT assay; conditions: FH1, 48 h; how it was run: as §3
# Candida albicans [11] = assay: Antimicrobial activity against fluconazole-resistant Candida albicans FH5 at planktonic cell density of 10^3 cells/ml after 48 hrs by XTT assay; conditions: FH5, 48 h; how it was run: as §1
# Candida albicans [12] = assay: Antimicrobial activity against fluconazole-resistant Candida albicans FH5 at planktonic cell density of 10^8 cells/ml after 48 hrs by XTT assay; conditions: FH5, 48 h; how it was run: as §1
# Candida albicans [13] = assay: Antimicrobial activity against fluconazole-resistant Candida albicans FH5 dissociated biofilms at cell density of 10^3 cells/ml after 48 hrs by XTT assay; conditions: FH5, 48 h; how it was run: as §2
# Candida albicans [14] = assay: Antimicrobial activity against fluconazole-resistant Candida albicans FH5 dissociated biofilms at cell density of 10^8 cells/ml after 48 hrs by XTT assay; conditions: FH5, 48 h; how it was run: as §2
# Candida albicans [15] = assay: Antimicrobial activity against fluconazole-resistant Candida albicans FH5 intact biofilms after 48 hrs by XTT assay; conditions: FH5, 48 h; how it was run: as §3
# Candida albicans [16] = assay: Antimicrobial activity against Cdr1, Cdr2 and Mdr1 deficient Candida albicans DSY1050 at planktonic cell density of 10^3 cells/ml after 48 hrs by XTT assay; conditions: DSY1050, 48 h; how it was run: as §1
# Candida albicans [17] = assay: Antimicrobial activity against Cdr1, Cdr2 and Mdr1 deficient Candida albicans DSY1050 at planktonic cell density of 10^8 cells/ml after 48 hrs by XTT assay; conditions: DSY1050, 48 h; how it was run: as §1
# Candida albicans [18] = assay: Antimicrobial activity against Cdr1, Cdr2 and Mdr1 deficient Candida albicans DSY1050 dissociated biofilms at cell density of 10^3 cells/ml after 48 hrs by XTT assay; conditions: DSY1050, 48 h; how it was run: as §2
# Candida albicans [19] = assay: Antimicrobial activity against Cdr1, Cdr2 and Mdr1 deficient Candida albicans DSY1050 dissociated biofilms at cell density of 10^8 cells/ml after 48 hrs by XTT assay; conditions: DSY1050, 48 h; how it was run: as §2
# Candida albicans [20] = assay: Antimicrobial activity against Cdr1, Cdr2 and Mdr1 deficient Candida albicans DSY1050 intact biofilms after 48 hrs by XTT assay; conditions: DSY1050, 48 h; how it was run: as §3
# Candida albicans [21] = assay: Antimicrobial activity against Chk1 deficient Candida albicans CHK21 at planktonic cell density of 10^3 cells/ml after 48 hrs by XTT assay; conditions: CHK21, 48 h; how it was run: as §1
# Candida albicans [22] = assay: Antimicrobial activity against Candida albicans SC5314 at planktonic cell density of 10^3 cells/ml after 48 hrs by XTT assay; conditions: SC5314, 48 h; how it was run: as §1
# Candida albicans [23] = assay: Antimicrobial activity against Candida albicans SC5314 dissociated biofilms at cell density of 10^3 cells/ml after 48 hrs by XTT assay; conditions: SC5314, 48 h; how it was run: as §2
# Candida albicans [24] = assay: Antimicrobial activity against Candida albicans SC5314 at planktonic cell density of 10^8 cells/ml after 48 hrs by XTT assay; conditions: SC5314, 48 h; how it was run: as §1
# Candida albicans [25] = assay: Antimicrobial activity against Candida albicans SC5314 dissociated biofilms at cell density of 10^8 cells/ml after 48 hrs by XTT assay; conditions: SC5314, 48 h; how it was run: as §2
# Candida albicans [26] = assay: Antimicrobial activity against Candida albicans SC5314 intact biofilms after 48 hrs by XTT assay; conditions: SC5314, 48 h; how it was run: as §3
# Candida albicans [27] = assay: Antimicrobial activity against Candida albicans GDH2346 at planktonic cell density of 10^3 cells/ml after 48 hrs by XTT assay; conditions: GDH2346, 48 h; how it was run: as §1
# Candida albicans [28] = assay: Antimicrobial activity against Candida albicans GDH2346 at planktonic cell density of 10^8 cells/ml after 48 hrs by XTT assay; conditions: GDH2346, 48 h; how it was run: as §1
# Candida albicans [29] = assay: Antimicrobial activity against Candida albicans GDH2346 dissociated biofilms at cell density of 10^3 cells/ml after 48 hrs by XTT assay; conditions: GDH2346, 48 h; how it was run: as §2
# Candida albicans [30] = assay: Antimicrobial activity against Candida albicans GDH2346 dissociated biofilms at cell density of 10^8 cells/ml after 48 hrs by XTT assay; conditions: GDH2346, 48 h; how it was run: as §2
structure (smiles),measurement,setting,value
CC(=O)N1CCN(c2ccc(OC[C@H]3CO[C@](Cn4ccnc4)(c4ccc(Cl)cc4Cl)O3)cc2)CC1 [KETOCONAZOLE],MIC80,Candida albicans [1],> 64 µg/mL
same,MIC80,Candida albicans [2],0.125 µg/mL
same,MIC80,Candida albicans [3],> 64 µg/mL
same,MIC80,Candida albicans [4],> 64 µg/mL
same,MIC80,Candida albicans [5],> 512 µg/mL
same,MIC80,Candida albicans [6],4 µg/mL
same,MIC80,Candida albicans [7],> 512 µg/mL
same,MIC80,Candida albicans [8],4 µg/mL
same,MIC80,Candida albicans [9],> 512 µg/mL
same,MIC80,Candida albicans [10],> 512 µg/mL
same,MIC80,Candida albicans [11],64 µg/mL
same,MIC80,Candida albicans [12],> 256 µg/mL
same,MIC80,Candida albicans [13],64 µg/mL
same,MIC80,Candida albicans [14],> 512 µg/mL
same,MIC80,Candida albicans [15],> 512 µg/mL
same,MIC80,Candida albicans [16],0.25 µg/mL
same,MIC80,Candida albicans [17],> 256 µg/mL
same,MIC80,Candida albicans [18],0.125 µg/mL
same,MIC80,Candida albicans [19],> 64 µg/mL
same,MIC80,Candida albicans [20],> 64 µg/mL
same,MIC80,Candida albicans [21],0.125 µg/mL
same,MIC80,Candida albicans [22],0.125 µg/mL
same,MIC80,Candida albicans [23],0.5 µg/mL
same,MIC80,Candida albicans [24],> 512 µg/mL
same,MIC80,Candida albicans [25],> 512 µg/mL
same,MIC80,Candida albicans [26],> 512 µg/mL
same,MIC80,Candida albicans [27],0.25 µg/mL
same,MIC80,Candida albicans [28],> 512 µg/mL
same,MIC80,Candida albicans [29],0.125 µg/mL
same,MIC80,Candida albicans [30],> 64 µg/mL
